In ChEMBL document CHEMBL1148403, “Platinum(IV) complex with adamantylamine as nonleaving amine group: synthesis, characterization, and in vitro antitumor activity against a panel of cisplatin-resistant cancer cell lines” (J Med Chem, 2004):

How the values were obtained:
A2780 [1] = assay: Cytotoxicity against ovarian carcinoma A2780/cis90 tumor cell lines; format: functional, cell-based, Homo sapiens
A-427 = assay: Cytotoxicity against lung carcinoma A427 tumor cell lines; format: functional, cell-based, Homo sapiens
A2780 [2] = assay: Cytotoxicity against ovarian carcinoma A2780 tumor cell lines; format: functional, cell-based, Homo sapiens
Procedure, shortened: (§1)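 Cisplatin-sensitive A2780 cells and the A2780/cis resistant subline were exposed continuously for graded times (24, 48 and 72 h). IC50 was determined at each exposure time. The resistant subline had been derived by gradual cisplatin treatment.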

B16 = assay: Cytotoxicity against mouse melanoma B16 tumor cell lines; format: functional, cell-based
COR-L23 = assay: Cytotoxicity against lung carcinoma COR-L23/CTR tumor cell lines; format: functional, cell-based, Homo sapiens
HCT-116 = assay: Cytotoxicity against colon cancer HCT116 tumor cell lines; format: functional, cell-based, Homo sapiens
HT-29 [3] = assay: Cytotoxicity against colon cancer HT-29 tumor cell lines; format: functional, cell-based, Homo sapiens
HBL-100 = assay: Cytotoxicity against breast carcinoma HBL100 tumor cell lines; format: functional, cell-based, Homo sapiens
HT-29 [4] = assay: Cytotoxicity against colon cancer HT29N tumor cell lines; format: functional, cell-based, Homo sapiens
K562 = assay: Cytotoxicity against chronic myelogenous leukemia K562 tumor cell lines; format: functional, cell-based, Homo sapiens
KG-1 = assay: Cytotoxicity against chronic myelogenous leukemia KG-1 tumor cell lines; format: functional, cell-based, Homo sapiens
ML-2 = assay: Cytotoxicity against acute myelogenous leukemia ML-2 tumor cell lines; format: functional, cell-based, Homo sapiens
MCF7 = assay: Cytotoxicity against breast carcinoma MCF-7 tumor cell lines; format: functional, cell-based, Homo sapiens
A2780 [5] = assay: Cytotoxicity against ovarian carcinoma A2780/cis tumor cell lines; format: functional, cell-based, Homo sapiens; procedure, shortened: as §1

## CISPLATIN
A2780 [1]
  IC50: > 80 µM
A-427
  IC50: 63 µM
A2780 [2]
  IC50: 4 µM
B16
  IC50: > 80 µM
COR-L23
  IC50: > 80 µM
HCT-116
  IC50: > 80 µM
HT-29 [3]
  IC50: 50 µM
HBL-100
  IC50: 63 µM
HT-29 [4]
  IC50: > 80 µM
K562
  IC50: > 80 µM
KG-1
  IC50: 48 µM
ML-2
  IC50: > 80 µM
MCF7
  IC50: 71 µM
A2780 [5]
  IC50: 40 µM
